According to article PMC5656903 (Chemistry (Weinheim an Der Bergstrasse, Germany), 2017):

Target: Human integrin αvβ3 receptor (Homo sapiens, UniProt P05106+P06756)
Type: binding
Details: for IC50: SD; for increase of IC50 compared to the free ligand 1: αvβ3, biotinylated vitronectin binding, from Table 1
Procedure, shortened: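 Immobilized integrin αvβ3 incubated with test compound at graded concentrations (10−12 to 10−5) together with biotinylated vitronectin (1 μg mL−1); bound vitronectin measured. IC50 taken from the inhibition of vitronectin binding, reported as arithmetic mean ± SD of triplicate determinations.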

Human integrin αvβ3 receptor, sequence (P06756 31-992 limits assumed): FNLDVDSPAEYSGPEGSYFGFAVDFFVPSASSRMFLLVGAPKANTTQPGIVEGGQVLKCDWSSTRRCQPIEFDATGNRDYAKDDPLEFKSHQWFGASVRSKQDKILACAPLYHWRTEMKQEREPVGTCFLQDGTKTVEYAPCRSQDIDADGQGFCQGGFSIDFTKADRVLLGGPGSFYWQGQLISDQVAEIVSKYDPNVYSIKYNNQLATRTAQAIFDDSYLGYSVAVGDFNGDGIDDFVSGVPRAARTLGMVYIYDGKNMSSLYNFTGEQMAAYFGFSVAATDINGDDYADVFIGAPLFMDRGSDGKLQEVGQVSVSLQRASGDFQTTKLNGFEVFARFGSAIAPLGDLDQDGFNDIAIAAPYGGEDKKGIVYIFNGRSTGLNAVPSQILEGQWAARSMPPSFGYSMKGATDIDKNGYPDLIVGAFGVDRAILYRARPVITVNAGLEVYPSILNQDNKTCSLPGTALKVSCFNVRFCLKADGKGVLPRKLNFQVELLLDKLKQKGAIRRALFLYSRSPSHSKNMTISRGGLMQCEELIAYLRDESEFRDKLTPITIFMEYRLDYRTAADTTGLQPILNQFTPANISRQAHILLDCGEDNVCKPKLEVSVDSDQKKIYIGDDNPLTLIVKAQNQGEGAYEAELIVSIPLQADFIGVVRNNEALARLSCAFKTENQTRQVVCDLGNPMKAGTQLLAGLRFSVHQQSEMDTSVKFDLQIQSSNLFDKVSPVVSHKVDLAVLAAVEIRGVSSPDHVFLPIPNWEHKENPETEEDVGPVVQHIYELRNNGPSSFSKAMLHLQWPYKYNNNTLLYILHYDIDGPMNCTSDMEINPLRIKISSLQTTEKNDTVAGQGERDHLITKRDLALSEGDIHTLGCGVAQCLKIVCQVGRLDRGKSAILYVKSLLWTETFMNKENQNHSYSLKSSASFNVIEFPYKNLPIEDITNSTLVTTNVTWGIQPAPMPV
Human integrin αvβ3 receptor, sequence (P05106 27-718 limits assumed): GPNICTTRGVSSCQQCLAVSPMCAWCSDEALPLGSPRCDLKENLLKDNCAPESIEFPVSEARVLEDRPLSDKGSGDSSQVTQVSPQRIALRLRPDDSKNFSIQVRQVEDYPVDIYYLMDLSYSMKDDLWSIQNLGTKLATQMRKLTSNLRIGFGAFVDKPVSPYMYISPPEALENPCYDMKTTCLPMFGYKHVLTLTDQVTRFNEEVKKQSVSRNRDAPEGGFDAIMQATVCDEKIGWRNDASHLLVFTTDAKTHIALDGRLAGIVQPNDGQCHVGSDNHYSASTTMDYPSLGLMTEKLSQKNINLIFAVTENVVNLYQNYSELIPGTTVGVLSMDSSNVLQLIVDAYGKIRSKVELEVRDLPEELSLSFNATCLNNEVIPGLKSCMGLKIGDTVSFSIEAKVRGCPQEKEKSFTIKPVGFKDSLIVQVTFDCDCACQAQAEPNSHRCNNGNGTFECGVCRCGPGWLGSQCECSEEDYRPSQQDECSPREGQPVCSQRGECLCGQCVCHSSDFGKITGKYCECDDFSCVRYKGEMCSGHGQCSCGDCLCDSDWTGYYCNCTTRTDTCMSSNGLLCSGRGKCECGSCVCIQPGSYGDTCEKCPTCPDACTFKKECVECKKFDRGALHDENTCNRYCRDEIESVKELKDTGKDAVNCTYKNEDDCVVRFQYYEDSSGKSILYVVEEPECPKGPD

With `CC(=O)O[C@H]1C(=O)[C@@]2(C)[C@H]([C@H](OC(=O)c3ccccc3)[C@]3(O)C[C@H](OC(=O)[C@H](OC(=O)N(C)CCN(C)C(=O)OCc4ccc(NC(=O)[C@H](C)NC(=O)[C@@H](NC(=O)CCc5cn(CCOCCOCCOCCOCC(=O)NCc6ccc(CN7C(=O)[C@H]8CC(=O)N[C@@H](CCCNC(=N)N)C(=O)NCC(=O)N[C@@H](CC(=O)O)C(=O)NC[C@H]7C(=O)N8)cc6)nn5)C(C)C)cc4)[C@@H](NC(=O)c4ccccc4)c4ccccc4)C(C)=C1C3(C)C)[C@]1(OC(C)=O)CO[C@@H]1C[C@@H]2O` [compound 5, cyclo[DKP‐RGD]‐Val‐Ala‐PTX (aliphatic scaffold)] as the compound, how does the IC50 read?
Its IC50 is 14.8 ± 3.9 nM.

What about the “increase of IC50 compared to the free ligand 1” value of the same compound?
Its value is 3 fold.

For `CC(=O)O[C@H]1C(=O)[C@@]2(C)[C@H]([C@H](OC(=O)c3ccccc3)[C@]3(O)C[C@H](OC(=O)[C@H](OC(=O)N(C)CCN(C)C(=O)OCc4ccc(NC(=O)[C@H](C)NC(=O)[C@@H](NC(=O)c5ccc(OCc6cn(CCOCCOCCOCCOCC(=O)NCc7ccc(CN8C(=O)[C@H]9CC(=O)N[C@@H](CCCNC(=N)N)C(=O)NCC(=O)N[C@@H](CC(=O)O)C(=O)NC[C@H]8C(=O)N9)cc7)nn6)cc5)C(C)C)cc4)[C@@H](NC(=O)c4ccccc4)c4ccccc4)C(C)=C1C3(C)C)[C@]1(OC(C)=O)CO[C@@H]1C[C@@H]2O` [compound 6, cyclo[DKP‐RGD]‐Val‐Ala‐PTX (aromatic scaffold)], which IC50 is on record?
The IC50 was 27.3 ± 9.8 nM.

What about the “increase of IC50 compared to the free ligand 1” value of the same compound?
The value was 6 fold.

Which IC50 does the source give for `CC(=O)O[C@H]1C(=O)[C@@]2(C)[C@H]([C@H](OC(=O)c3ccccc3)[C@]3(O)C[C@H](OC(=O)[C@H](OC(=O)N(C)CCN(C)C(=O)OCc4ccc(NC(=O)[C@H](C)NC(=O)[C@@H](NC(=O)Cc5cc(OCc6cn(CCOCCOCCOCCOCC(=O)NCc7ccc(CN8C(=O)[C@H]9CC(=O)N[C@@H](CCCNC(=N)N)C(=O)NCC(=O)N[C@@H](CC(=O)O)C(=O)NC[C@H]8C(=O)N9)cc7)nn6)cc(OCc6cn(CCOCCOCCOCCOCC(=O)NCc7ccc(CN8C(=O)[C@H]9CC(=O)N[C@@H](CCCNC(=N)N)C(=O)NCC(=O)N[C@@H](CC(=O)O)C(=O)NC[C@H]8C(=O)N9)cc7)nn6)c5)C(C)C)cc4)[C@@H](NC(=O)c4ccccc4)c4ccccc4)C(C)=C1C3(C)C)[C@]1(OC(C)=O)CO[C@@H]1C[C@@H]2O` [compound 7, (cyclo[DKP‐RGD])2‐Val‐Ala‐PTX] here?
The IC50 was 4 ± 0.1 nM.

With `CC(=O)O[C@H]1C(=O)[C@@]2(C)[C@H]([C@H](OC(=O)c3ccccc3)[C@]3(O)C[C@H](OC(=O)[C@H](OC(=O)N(C)CCN(C)C(=O)OCc4ccc(NC(=O)[C@H](C)NC(=O)[C@@H](NC(=O)Cc5cc(OCCNC(=O)Cc6cc(OCc7cn(CCOCCOCCOCCOCC(=O)NCc8ccc(CN9C(=O)[C@H]%10CC(=O)N[C@@H](CCCNC(=N)N)C(=O)NCC(=O)N[C@@H](CC(=O)O)C(=O)NC[C@H]9C(=O)N%10)cc8)nn7)cc(OCc7cn(CCOCCOCCOCCOCC(=O)NCc8ccc(CN9C(=O)[C@H]%10CC(=O)N[C@@H](CCCNC(=N)N)C(=O)NCC(=O)N[C@@H](CC(=O)O)C(=O)NC[C@H]9C(=O)N%10)cc8)nn7)c6)cc(OCCNC(=O)c6ccc(OCc7cn(CCOCCOCCOCCOCC(=O)NCc8ccc(CN9C(=O)[C@H]%10CC(=O)N[C@@H](CCCNC(=N)N)C(=O)NCC(=O)N[C@@H](CC(=O)O)C(=O)NC[C@H]9C(=O)N%10)cc8)nn7)cc6)c5)C(C)C)cc4)[C@@H](NC(=O)c4ccccc4)c4ccccc4)C(C)=C1C3(C)C)[C@]1(OC(C)=O)CO[C@@H]1C[C@@H]2O` [compound 8, (cyclo[DKP‐RGD])3‐Val‐Ala‐PTX] as the compound, how does the IC50 read?
Its IC50 is 1.2 ± 0.5 nM.

`CC(=O)O[C@H]1C(=O)[C@@]2(C)[C@H]([C@H](OC(=O)c3ccccc3)[C@]3(O)C[C@H](OC(=O)[C@H](OC(=O)N(C)CCN(C)C(=O)OCc4ccc(NC(=O)[C@H](C)NC(=O)[C@@H](NC(=O)Cc5cc(OCCNC(=O)Cc6cc(OCc7cn(CCOCCOCCOCCOCC(=O)NCc8ccc(CN9C(=O)[C@H]%10CC(=O)N[C@@H](CCCNC(=N)N)C(=O)NCC(=O)N[C@@H](CC(=O)O)C(=O)NC[C@H]9C(=O)N%10)cc8)nn7)cc(OCc7cn(CCOCCOCCOCCOCC(=O)NCc8ccc(CN9C(=O)[C@H]%10CC(=O)N[C@@H](CCCNC(=N)N)C(=O)NCC(=O)N[C@@H](CC(=O)O)C(=O)NC[C@H]9C(=O)N%10)cc8)nn7)c6)cc(OCCNC(=O)Cc6cc(OCc7cn(CCOCCOCCOCCOCC(=O)NCc8ccc(CN9C(=O)[C@H]%10CC(=O)N[C@@H](CCCNC(=N)N)C(=O)NCC(=O)N[C@@H](CC(=O)O)C(=O)NC[C@H]9C(=O)N%10)cc8)nn7)cc(OCc7cn(CCOCCOCCOCCOCC(=O)NCc8ccc(CN9C(=O)[C@H]%10CC(=O)N[C@@H](CCCNC(=N)N)C(=O)NCC(=O)N[C@@H](CC(=O)O)C(=O)NC[C@H]9C(=O)N%10)cc8)nn7)c6)c5)C(C)C)cc4)[C@@H](NC(=O)c4ccccc4)c4ccccc4)C(C)=C1C3(C)C)[C@]1(OC(C)=O)CO[C@@H]1C[C@@H]2O` [compound 9, (cyclo[DKP‐RGD])4‐Val‐Ala‐PTX] was tested. Which IC50 did it give?
Its IC50 is 1.3 ± 0.3 nM.
